In ChEMBL document CHEMBL5247599, “New β-arylchalcogeno amines with procognitive properties targeting Carbonic Anhydrases and Monoamine Oxidases” (Eur J Med Chem, 2022):
Activity calls are given as the source filed them. The rule behind the calls is not given here.

Legend:
[1] = biological target: Carbonic anhydrase 14 (Homo sapiens) (UniProt Q9ULX7); assay: Binding affinity to human CA14 by phenol red dye based stopped flow CO2 hydration assay; conditions: filed as activator
Procedure, shortened: (§1)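 Purified recombinant human CA isoforms. CA-catalysed CO2 hydration was followed by stopped-flow with phenol red at 557 nm, taking initial rates over 10–100 s from at least six traces of the first 5–10% of reaction. Uncatalysed rates were subtracted. Activator stocks were 0.1 mM in deionised water, diluted down to 0.1 nM in assay buffer. K_A came from non-linear least-squares Michaelis–Menten fitting.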

[2] = biological target: T1, Amine oxidase [flavin-containing] A (Homo sapiens, UniProt P21397); assay: Inhibition of human recombinant MAO-A assessed as inhibition of 4-hydroxyquinoline formation using kynuramine as substrate by fluorescence spectrophotometry analysis
T1 sequence (P21397 whole entry): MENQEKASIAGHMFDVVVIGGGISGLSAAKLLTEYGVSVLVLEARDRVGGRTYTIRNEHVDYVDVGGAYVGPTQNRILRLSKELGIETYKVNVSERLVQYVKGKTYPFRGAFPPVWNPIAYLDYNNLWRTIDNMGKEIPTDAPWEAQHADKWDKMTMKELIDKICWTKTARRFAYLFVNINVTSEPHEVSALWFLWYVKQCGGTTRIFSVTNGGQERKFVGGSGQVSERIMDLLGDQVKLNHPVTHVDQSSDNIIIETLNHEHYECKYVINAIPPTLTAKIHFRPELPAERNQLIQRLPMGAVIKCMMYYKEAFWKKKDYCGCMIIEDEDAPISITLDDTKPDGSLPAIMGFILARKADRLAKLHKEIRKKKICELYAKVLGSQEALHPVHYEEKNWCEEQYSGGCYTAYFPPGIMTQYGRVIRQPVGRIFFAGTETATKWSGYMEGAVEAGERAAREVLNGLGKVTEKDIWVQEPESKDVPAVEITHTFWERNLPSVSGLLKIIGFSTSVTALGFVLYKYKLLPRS
Procedure, shortened: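 Recombinant human MAO-A with kynuramine as substrate. The 4-hydroxyquinoline product was quantified by fluorescence spectrophotometry, and IC50 values were determined.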

[3] = biological target: Carbonic anhydrase 7 (Homo sapiens) (UniProt P43166); assay: Binding affinity to human CA7 by phenol red dye based stopped flow CO2 hydration assay; conditions: filed as activator; procedure, shortened: as §1
[4] = biological target: Carbonic anhydrase 13 (Homo sapiens) (UniProt Q8N1Q1); assay: Binding affinity to human CA13 by phenol red dye based stopped flow CO2 hydration assay; conditions: filed as activator; procedure, shortened: as §1
[5] = biological target: Carbonic anhydrase 1 (Homo sapiens) (UniProt P00915); assay: Binding affinity to human CA1 by phenol red dye based stopped flow CO2 hydration assay; conditions: filed as activator; procedure, shortened: as §1
Mus musculus [6] = assay: Pro-cognitive activity in C57Bl6 mouse assessed as attenuation of long-term memory deficit by measuring increase in exploration time for novel object by measuring discrimination index at 50 nmol/uL, icv measured after 24 hrs by novel object recognition test; format: functional
Procedure, shortened: (§2)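 Novel object recognition in adult male C57Bl6 mice. Habituation was 10 min in an empty arena. Twenty-four hours later, mice explored two identical objects for 5 min, then received an immediate 5 µL lateral-ventricle infusion at 1 µL/min. A 5-min retention test with one familiar and one novel object followed 24 h later. Scores were % exploration time and DI = (tN−tF)/(tN+tF).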

[7] = biological target: Carbonic anhydrase 5B, mitochondrial (Homo sapiens) (UniProt Q9Y2D0); assay: Binding affinity to human CA5b by phenol red dye based stopped flow CO2 hydration assay; conditions: filed as activator; procedure, shortened: as §1
[8] = biological target: Carbonic anhydrase 4 (Homo sapiens) (UniProt P22748); assay: Binding affinity to human CA4 by phenol red dye based stopped flow CO2 hydration assay; conditions: filed as activator; procedure, shortened: as §1
Mus musculus [9] = assay: Pro-cognitive activity in C57Bl6 mouse assessed as attenuation of long-term memory deficit by measuring increase in exploration time for novel object at 25 nmol/uL, icv measured after 24 hrs by novel object recognition test; format: functional, organism-based; procedure, shortened: as §2
Mus musculus [10] = assay: Pro-cognitive activity in C57Bl6 mouse assessed as attenuation of long-term memory deficit by measuring increase in exploration time for novel object by measuring discrimination index at 25 nmol/uL, icv measured after 24 hrs by novel object recognition test
[11] = biological target: Carbonic anhydrase 12 (Homo sapiens) (UniProt O43570); assay: Binding affinity to human CA12 by phenol red dye based stopped flow CO2 hydration assay; conditions: filed as activator; procedure, shortened: as §1
Mus musculus [12] = assay: Pro-cognitive activity in C57Bl6 mouse assessed as attenuation of long-term memory deficit by measuring increase in exploration time for novel juvenile at 25 nmol/uL, icv measured after 48 hrs by novel object recognition test; format: functional, organism-based
Procedure, shortened: (§3)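 Male adult C57Bl6 mice (8–9 weeks), lateral-ventricle cannula implanted 7 days earlier. Social recognition: 10-min habituation to arena with two empty cups; 24 h later 10-min acquisition with an unfamiliar juvenile (3–4 weeks) under one wire cup. Immediately after, 5 µL i.c.v. infusion at 1 µL/min. Retention at 48 h with familiar and novel juvenile; percentage time exploring each cup (snout-to-cup contact).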

Mus musculus [13] = assay: Pro-cognitive activity in C57Bl6 mouse assessed as attenuation of long-term memory deficit by measuring increase in exploration time for novel juvenile at 50 nmol/uL, icv measured after 48 hrs by novel object recognition test; format: functional, organism-based; procedure, shortened: as §3
[14] = biological target: Carbonic anhydrase 9 (Homo sapiens) (UniProt Q16790); assay: Binding affinity to human CA9 by phenol red dye based stopped flow CO2 hydration assay; conditions: filed as activator; procedure, shortened: as §1
[15] = biological target: T2, Amine oxidase [flavin-containing] B (Homo sapiens, UniProt P27338)
T2 sequence (P27338 whole entry): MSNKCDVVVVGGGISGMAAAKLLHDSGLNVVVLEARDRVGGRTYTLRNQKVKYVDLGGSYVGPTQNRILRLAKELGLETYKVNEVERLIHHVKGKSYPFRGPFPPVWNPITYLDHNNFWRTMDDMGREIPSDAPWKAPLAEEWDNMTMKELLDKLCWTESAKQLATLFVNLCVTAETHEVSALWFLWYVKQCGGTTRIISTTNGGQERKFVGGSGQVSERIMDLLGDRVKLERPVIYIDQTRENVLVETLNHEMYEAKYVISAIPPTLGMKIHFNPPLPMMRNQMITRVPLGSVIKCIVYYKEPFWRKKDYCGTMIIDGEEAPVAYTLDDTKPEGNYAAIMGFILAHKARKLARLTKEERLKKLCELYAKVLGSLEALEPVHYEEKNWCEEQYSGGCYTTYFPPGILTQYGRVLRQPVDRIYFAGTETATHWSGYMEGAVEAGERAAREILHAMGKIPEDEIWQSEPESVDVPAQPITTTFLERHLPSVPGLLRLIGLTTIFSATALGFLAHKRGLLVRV

[16] = biological target: Carbonic anhydrase 6 (Homo sapiens) (UniProt P23280); assay: Binding affinity to human CA6 by phenol red dye based stopped flow CO2 hydration assay; conditions: filed as activator; procedure, shortened: as §1
[17] = Toxicity in overnight fasted C57Bl6 mouse assessed as reduction in food intake at 50 nmol/uL administered directly into lateral ventricle measured for 2 hrs; conditions: in vivo, icv_or_intrathecal
Procedure, shortened: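 Overnight-fasted male C57Bl6 mice received a lateral-ventricle infusion. Food was presented 30 min later, and intake was recorded at 0.5 h intervals over 2 h as cumulative consumption corrected for body weight; n = 8–9 per group.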

Chain of Carbonic anhydrase 12 (Homo sapiens) (O43570 whole entry): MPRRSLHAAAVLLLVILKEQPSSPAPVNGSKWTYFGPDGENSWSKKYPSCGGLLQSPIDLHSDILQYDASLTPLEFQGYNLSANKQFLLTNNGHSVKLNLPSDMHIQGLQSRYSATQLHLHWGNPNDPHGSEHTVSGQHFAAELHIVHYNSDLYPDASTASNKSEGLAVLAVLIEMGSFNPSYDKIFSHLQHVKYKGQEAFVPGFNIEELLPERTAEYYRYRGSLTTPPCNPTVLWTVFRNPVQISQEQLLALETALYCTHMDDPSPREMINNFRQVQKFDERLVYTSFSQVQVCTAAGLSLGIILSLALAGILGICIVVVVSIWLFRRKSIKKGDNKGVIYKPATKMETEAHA
Chain of Carbonic anhydrase 1 (Homo sapiens) (P00915 2-261 limits assumed): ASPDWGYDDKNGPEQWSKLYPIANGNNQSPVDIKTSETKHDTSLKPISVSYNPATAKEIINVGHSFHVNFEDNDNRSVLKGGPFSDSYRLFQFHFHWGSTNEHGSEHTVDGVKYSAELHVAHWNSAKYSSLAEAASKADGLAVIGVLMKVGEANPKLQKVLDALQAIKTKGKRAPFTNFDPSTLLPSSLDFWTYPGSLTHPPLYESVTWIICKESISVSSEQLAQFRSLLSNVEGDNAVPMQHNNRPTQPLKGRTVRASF
Chain of Carbonic anhydrase 5B, mitochondrial (Homo sapiens) (Q9Y2D0 whole entry): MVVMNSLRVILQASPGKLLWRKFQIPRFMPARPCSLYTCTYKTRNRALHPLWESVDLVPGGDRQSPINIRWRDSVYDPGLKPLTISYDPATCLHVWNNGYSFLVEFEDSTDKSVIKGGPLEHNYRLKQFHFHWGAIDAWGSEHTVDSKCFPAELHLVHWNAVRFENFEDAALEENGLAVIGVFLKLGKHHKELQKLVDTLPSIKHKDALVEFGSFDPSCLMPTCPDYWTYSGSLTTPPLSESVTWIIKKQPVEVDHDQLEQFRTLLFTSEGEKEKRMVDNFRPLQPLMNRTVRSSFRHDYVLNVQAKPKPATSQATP
Chain of Carbonic anhydrase 13 (Homo sapiens) (Q8N1Q1 whole entry, looked up): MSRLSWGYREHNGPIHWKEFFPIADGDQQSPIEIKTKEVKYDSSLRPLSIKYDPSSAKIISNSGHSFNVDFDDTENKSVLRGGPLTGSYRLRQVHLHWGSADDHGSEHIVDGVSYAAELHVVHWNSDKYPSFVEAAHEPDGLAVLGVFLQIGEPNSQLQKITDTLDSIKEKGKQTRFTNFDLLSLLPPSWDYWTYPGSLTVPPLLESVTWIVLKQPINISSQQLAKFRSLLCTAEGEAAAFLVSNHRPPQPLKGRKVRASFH
Chain of Carbonic anhydrase 6 (Homo sapiens) (P23280 whole entry): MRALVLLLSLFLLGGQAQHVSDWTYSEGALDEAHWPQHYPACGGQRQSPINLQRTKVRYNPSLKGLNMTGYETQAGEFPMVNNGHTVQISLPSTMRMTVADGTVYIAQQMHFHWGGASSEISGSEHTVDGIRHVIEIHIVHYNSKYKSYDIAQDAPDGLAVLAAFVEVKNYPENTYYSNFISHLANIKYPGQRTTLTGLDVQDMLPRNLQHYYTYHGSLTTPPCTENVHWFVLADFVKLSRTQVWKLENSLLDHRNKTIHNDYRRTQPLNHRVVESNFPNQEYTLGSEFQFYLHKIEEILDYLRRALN
Chain of Carbonic anhydrase 7 (Homo sapiens) (P43166 whole entry): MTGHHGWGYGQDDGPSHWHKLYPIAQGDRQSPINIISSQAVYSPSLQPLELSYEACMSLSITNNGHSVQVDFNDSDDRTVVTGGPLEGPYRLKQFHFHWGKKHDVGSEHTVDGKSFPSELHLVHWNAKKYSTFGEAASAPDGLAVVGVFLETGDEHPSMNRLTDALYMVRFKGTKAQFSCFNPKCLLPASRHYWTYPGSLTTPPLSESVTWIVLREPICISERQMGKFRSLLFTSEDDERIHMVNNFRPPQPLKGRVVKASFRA
Chain of Carbonic anhydrase 14 (Homo sapiens) (Q9ULX7 whole entry, canonical isoform): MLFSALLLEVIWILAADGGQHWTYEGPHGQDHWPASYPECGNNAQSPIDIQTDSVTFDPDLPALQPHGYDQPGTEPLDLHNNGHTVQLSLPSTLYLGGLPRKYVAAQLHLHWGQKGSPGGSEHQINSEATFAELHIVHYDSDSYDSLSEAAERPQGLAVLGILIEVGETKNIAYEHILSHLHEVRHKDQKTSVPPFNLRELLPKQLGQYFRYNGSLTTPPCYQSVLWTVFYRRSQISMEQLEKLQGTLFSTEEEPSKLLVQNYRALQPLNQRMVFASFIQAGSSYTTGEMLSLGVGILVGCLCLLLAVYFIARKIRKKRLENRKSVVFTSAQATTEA
Chain of Carbonic anhydrase 4 (Homo sapiens) (P22748 whole entry): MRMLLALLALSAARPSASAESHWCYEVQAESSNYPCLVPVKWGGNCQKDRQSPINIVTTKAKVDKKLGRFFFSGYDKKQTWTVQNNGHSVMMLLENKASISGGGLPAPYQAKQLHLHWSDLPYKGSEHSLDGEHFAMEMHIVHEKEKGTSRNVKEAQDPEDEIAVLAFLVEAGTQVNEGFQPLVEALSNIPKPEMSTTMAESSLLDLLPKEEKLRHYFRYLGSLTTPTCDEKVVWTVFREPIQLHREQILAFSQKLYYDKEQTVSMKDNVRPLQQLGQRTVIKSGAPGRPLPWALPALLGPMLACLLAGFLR

Ka [1]: 9.8 µM | IC50 [2]: 4.72 µM | Ka [3]: 23.4 µM | Ka [4]: 82.4 µM | Ka [5]: 11.8 µM | Ka [7]: 18.7 µM | Ka [8]: 7.1 µM | Ka [11]: 43.3 µM | Ka [14]: 74.8 µM | IC50 [15]: 57.3 µM | Ka [16]: 70.9 µM
Structure (SMILES): CC(N)CSc1ccccc1 (configuration not stated)
Activity_index (Mus musculus [6]): 0.185 | Activity (Mus musculus [9]): inactive | Activity_index (Mus musculus [10]): 0.111 | Activity (Mus musculus [12]): inactive | Activity (Mus musculus [13]): Active | Activity [17]: Non-Toxic
